# Legend:
# [1] = biological target: Prothrombin (Homo sapiens, UniProt P00734); experiment: Inhibitory concentration against human thrombin activity
# In short: (§1)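 Human factor Xa, thrombin and trypsin were each monitored in vitro with a protease-specific chromogenic substrate. Inhibition was calculated from the ratio of optical density in drug-containing versus vehicle-containing assays.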
# [2] = biological target: Trypsin (Homo sapiens, UniProt P07477+P07478+P35030); experiment: Inhibitory concentration against human trypsin activity; type: protein assay; in short: as §1
# [3] = biological target: Coagulation factor X (Homo sapiens, UniProt P00742); experiment: Inhibitory concentration against human serine protease factor Xa; in short: as §1
# Coagulation factor X, sequence (P00742 41-179 limits assumed): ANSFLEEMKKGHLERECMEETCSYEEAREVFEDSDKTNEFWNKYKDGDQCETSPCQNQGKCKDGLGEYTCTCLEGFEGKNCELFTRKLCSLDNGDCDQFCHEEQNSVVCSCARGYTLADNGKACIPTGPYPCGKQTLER
# Coagulation factor X, sequence (P00742 235-488 limits assumed): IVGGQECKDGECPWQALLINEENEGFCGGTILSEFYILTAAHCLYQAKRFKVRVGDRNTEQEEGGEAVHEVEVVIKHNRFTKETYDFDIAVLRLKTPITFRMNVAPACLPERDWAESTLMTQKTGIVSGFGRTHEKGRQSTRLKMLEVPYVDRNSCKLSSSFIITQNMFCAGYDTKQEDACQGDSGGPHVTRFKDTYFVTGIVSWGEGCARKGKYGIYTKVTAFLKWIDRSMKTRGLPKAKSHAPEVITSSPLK
# [4] = Maximum absorbable dose of compound after administration at dose of 10 mg/kg was determined; type: ADME, organism-based; set-up: dose 10 mg/kg; conditions: human
# [5] = Solubility was determined; type: ADME; conditions: human
# In short: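 Shake-flask solubility was measured in phosphate buffer at pH 7 and 37 °C.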
# [6] = Bioavailability of compound after peroral administration at dose of 0.5 mg/kg in male wistar rats was determined; type: ADME, organism-based; conditions: rat, in vivo, po, read-out: Bioavailabiility
# In short: (§2)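 Pharmacokinetics were studied in male Wistar rats (N = 3), female Beagle dogs (N = 2) and female Cynomolgus monkeys (N = 2). Each animal received single intravenous and oral doses. Plasma concentration–time data gave Cmax, tmax, AUC, t1/2, CL, Vss and oral bioavailability.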
# [7] = Maximum time taken for concentration of compound in plasma after peroral administration at dose of 0.5 mg/kg in female monkeys was determined; type: ADME, organism-based; set-up: dose 0.5 mg/kg, route oral; conditions: cercopithecidae, po; in short: as §2
# [8] = Maximum plasma concentration after peroral administration of compound at dose of 0.5 mg/kg in female dogs was determined; type: ADME, organism-based, Canis lupus familiaris; set-up: dose 0.5 mg/kg, route oral; conditions: dog, po; in short: as §2
# [9] = Half life of compound after intravenous administration at dose of 0.15 mg/kg in female dogs was determined; conditions: dog, in vivo
# [10] = Steady state volume of distribution of compound after intravenous administration at dose of 0.2 mg/kg in female monkeys was determined; type: ADME, organism-based; set-up: dose 0.2 mg/kg, route intravenous; conditions: cercopithecidae, in vivo, read-out: Vss; in short: as §2
# [11] = Half life of compound after intravenous administration at dose of 0.2 mg/kg in female monkeys was determined; type: ADME, organism-based; set-up: dose 0.2 mg/kg, route intravenous; conditions: cercopithecidae, in vivo; in short: as §2
# [12] = Steady state volume of distribution of compound after intravenous administration at dose of 0.2 mg/kg in male wistar rats was determined; type: ADME, organism-based; set-up: dose 0.2 mg/kg, route intravenous; conditions: rat, in vivo, read-out: Vss; in short: as §2
# [13] = Maximum time taken for concentration of compound in plasma after peroral administration at dose of 0.5 mg/kg in female dogs was determined; type: ADME, organism-based, Canis lupus familiaris; set-up: dose 0.5 mg/kg, route oral; conditions: dog, po; in short: as §2
# [14] = Clearance of compound after intravenous administration at dose of 0.2 mg/kg in female monkeys was determined; type: ADME, organism-based; set-up: dose 0.2 mg/kg, route intravenous; conditions: cercopithecidae, in vivo; in short: as §2
# [15] = Area under curve concentration of compound at 6 hr after peroral administration at dose of 0.5 mg/kg in male wistar rats was determined; type: ADME, organism-based; set-up: time < 6 hr, dose 0.5 mg/kg, route oral; conditions: rat, in vivo, po; in short: as §2
# [16] = Area under curve concentration of compound at 6 hr after peroral administration at dose of 0.5 mg/kg in female monkeys was determined; type: ADME, organism-based; set-up: time < 6 hr, dose 0.5 mg/kg, route oral; conditions: cercopithecidae, in vivo, po; in short: as §2
# [17] = Bioavailability of compound after peroral administration at dose of 0.5 mg/kg in female monkeys was determined; type: ADME, organism-based; conditions: cercopithecidae, in vivo, po, read-out: Bioavailabiility; in short: as §2
# [18] = Area under curve concentration of compound at 6 hr after peroral administration at dose of 0.5 mg/kg in female dogs was determined; type: ADME, organism-based, Canis lupus familiaris; set-up: time < 6 hr, dose 0.5 mg/kg, route oral; conditions: dog, in vivo, po; in short: as §2
# [19] = Area under curve concentration of compound after intravenous administration at dose of 0.2 mg/kg in female monkeys was determined; type: ADME, organism-based; set-up: dose 0.2 mg/kg, route intravenous; conditions: cercopithecidae, in vivo; in short: as §2
# [20] = Maximum plasma concentration after peroral administration of compound at dose of 0.5 mg/kg in female monkeys was determined; type: ADME, organism-based; set-up: dose 0.5 mg/kg, route oral; conditions: cercopithecidae, po; in short: as §2
# [21] = Half life of compound after intravenous administration at dose of 0.2 mg/kg in male wistar rats was determined; type: ADME, organism-based; set-up: dose 0.2 mg/kg, route intravenous; conditions: rat, in vivo; in short: as §2
# [22] = Area under curve concentration of compound after intravenous administration at dose of 0.15 mg/kg in female dogs was determined; conditions: dog, in vivo
# [23] = Clearance of compound after intravenous administration at dose of 0.2 mg/kg in male wistar rats was determined; type: ADME, organism-based; set-up: dose 0.2 mg/kg, route intravenous; conditions: rat, in vivo; in short: as §2
# [24] = Steady state volume of distribution of compound after intravenous administration at dose of […] was determined; type: ADME, organism-based, Canis lupus familiaris; set-up: route intravenous; conditions: dog, in vivo, read-out: Vss; in short: as §2
# [25] = Maximum time taken for concentration of compound in plasma after peroral administration at dose of 0.5 mg/kg in male wistar rats was determined; type: ADME, organism-based; set-up: dose 0.5 mg/kg, route oral; conditions: rat, po; in short: as §2
# [26] = Bioavailability of compound after peroral administration at dose of 0.5 mg/kg in female dogs was determined; type: ADME, organism-based, Canis lupus familiaris; conditions: dog, in vivo, po, read-out: Bioavailabiility; in short: as §2
# [27] = Area under curve concentration of compound after intravenous administration at dose of 0.2 mg/kg in male wistar rats was determined; type: ADME, organism-based; set-up: dose 0.2 mg/kg, route intravenous; conditions: rat, in vivo; in short: as §2
# [28] = Clearance of compound after intravenous administration at dose of 0.15 mg/kg in female dogs was determined; conditions: dog, in vivo
# [29] = Maximum plasma concentration after peroral administration of compound at dose of 0.5 mg/kg in male wistar rats was determined; type: ADME, organism-based; set-up: dose 0.5 mg/kg, route oral; conditions: rat, po; in short: as §2
structure (smiles),measurement,setting,value
CCC[C@@H](NC(=O)Nc1ccc(Cl)cc1)C(=O)Nc1ccc(N2CCOCC2=O)cc1,IC50,[1],> 10 µM
same,IC50,[2],> 10 µM
O=C(CCc1ccc2nc(-c3ccc(Cl)s3)[nH]c2c1)Nc1ccc(N2CCOCC2=O)cc1F,IC50,[1],> 10 µM
O=C(CNC(=O)c1ccc(Cl)s1)Nc1ccc(N2CCOCC2=O)cc1,IC50,[1],> 10 µM
same,IC50,[3],0.7 µM
same,IC50,[2],> 10 µM
CCC[C@@H](NC(=O)c1ccc(Cl)s1)C(=O)Nc1ccc(N2CCOCC2=O)c(C)c1,IC50,[1],> 10 µM
same,IC50,[3],0.0095 µM
same,IC50,[2],> 10 µM
CC(C)C[C@H](NC(=O)c1ccc(Cl)s1)C(=O)Nc1ccc(N2CCOCC2=O)cc1,IC50,[1],> 10 µM
same,IC50,[3],0.13 µM
same,IC50,[2],> 10 µM
C[C@@H](NC(=O)c1ccc(Cl)s1)C(=O)Nc1ccc(N2CCOCC2=O)cc1,IC50,[1],> 10 µM
same,IC50,[3],0.059 µM
same,IC50,[2],> 10 µM
COC[C@@H](NC(=O)c1ccc(Cl)s1)C(=O)Nc1ccc(N2CCOCC2=O)c(C(F)(F)F)c1,IC50,[3],0.014 µM
CC(C)C[C@@H](NC(=O)c1ccc(Cl)s1)C(=O)Nc1ccc(N2CCOCC2=O)cc1,IC50,[1],> 10 µM
same,IC50,[3],0.015 µM
same,IC50,[2],> 10 µM
CCOC[C@@H](NC(=O)c1ccc(Cl)s1)C(=O)Nc1ccc(N2CCOCC2=O)c(C)c1,IC50,[1],> 10 µM
same,IC50,[3],0.01 µM
same,IC50,[2],> 10 µM
COC[C@@H](NC(=O)c1ccc(Cl)s1)C(=O)Nc1ccc(N2CCOCC2=O)c(Cl)c1,IC50,[1],> 10 µM
same,IC50,[3],0.013 µM
same,IC50,[2],> 10 µM
CC[C@@H](NC(=O)c1ccc(Cl)s1)C(=O)Nc1ccc(N2CCOCC2=O)c(C)c1,IC50,[1],> 10 µM
same,MAD,[4],6.5 mg/kg
same,IC50,[3],0.011 µM
same,solubility,[5],41 µg/mL
same,IC50,[2],> 10 µM
Cc1cc(NC(=O)[C@@H](C)NC(=O)c2ccc(Cl)s2)ccc1N1CCOCC1=O,IC50,[1],> 10 µM
same,MAD,[4],2.8 mg/kg
same,IC50,[3],0.015 µM
same,solubility,[5],134 µg/mL
same,IC50,[2],> 10 µM
CCC[C@@H](NC(=O)c1ccc(Cl)s1)C(=O)Nc1ccc(N2CCOCC2=O)cc1,IC50,[1],> 10 µM
same,IC50,[3],0.012 µM
same,IC50,[2],> 10 µM
COC[C@@H](NC(=O)c1ccc(Cl)s1)C(=O)Nc1ccc(N2CCOCC2=O)c(F)c1,IC50,[1],> 10 µM
same,IC50,[3],0.022 µM
same,IC50,[2],> 10 µM
O=C(N[C@H](C(=O)Nc1ccc(N2CCOCC2=O)cc1)c1ccccc1)c1ccc(Cl)s1,IC50,[1],> 10 µM
same,IC50,[3],0.026 µM
same,IC50,[2],> 10 µM
CC(C)[C@@H](NC(=O)c1ccc(Cl)s1)C(=O)Nc1ccc(N2CCOCC2=O)cc1,IC50,[1],> 10 µM
same,IC50,[3],0.066 µM
same,IC50,[2],> 10 µM
CC(C)C[C@@H](NC(=O)c1ccc(Cl)s1)C(=O)Nc1ccc(-n2ccccc2=O)cc1,IC50,[1],> 10 µM
same,IC50,[3],0.016 µM
same,IC50,[2],> 10 µM
COCCOC[C@@H](NC(=O)c1ccc(Cl)s1)C(=O)Nc1ccc(N2CCOCC2=O)c(C)c1,MAD,[4],22 mg/kg
same,IC50,[3],0.011 µM
same,solubility,[5],1050 µg/mL
CC(C)C[C@@H](NC(=O)c1ccc(Cl)s1)C(=O)Nc1ccc(-n2ccncc2=O)cc1,IC50,[1],> 10 µM
same,IC50,[3],0.039 µM
same,IC50,[2],> 10 µM
CC[C@@H](NC(=O)c1ccc(Cl)s1)C(=O)Nc1ccc(N2CCOCC2=O)cc1,IC50,[1],> 10 µM
same,IC50,[3],0.02 µM
same,IC50,[2],> 10 µM
O=C(N[C@@H](C(=O)Nc1ccc(N2CCOCC2=O)cc1)c1ccccc1)c1ccc(Cl)s1,IC50,[1],> 10 µM
same,IC50,[3],0.029 µM
same,IC50,[2],> 10 µM
Cc1cc(NC(=O)[C@@H](CO)NC(=O)c2ccc(Cl)s2)ccc1N1CCOCC1=O,IC50,[1],> 10 µM
same,MAD,[4],11 mg/kg
same,IC50,[3],0.029 µM
same,solubility,[5],520 µg/mL
same,IC50,[2],> 10 µM
COC[C@@H](NC(=O)c1ccc(Cl)s1)C(=O)Nc1ccc(N2CCOCC2=O)c(C)c1,bioavailability,[6],~60%
same,Tmax,[7],30 min
same,Cmax,[8],161 ng/mL
same,half-life,[9],34.2 min
same,Vd,[10],0.81 L/kg
same,IC50,[1],> 10 µM
same,half-life,[11],138 min
same,MAD,[4],11 mg/kg
same,Vd,[12],1.6 L/kg
same,Tmax,[13],30 min
same,clearance,[14],4.17 mL/min/kg
same,AUC,[15],271 ng·h/mL
same,AUC,[16],1100 ng·h/mL
same,bioavailability,[17],~80%
same,AUC,[18],211 ng·h/mL
same,AUC,[19],803 ng·h/mL
same,Cmax,[20],270 ng/mL
same,half-life,[21],66 min
same,AUC,[22],117 ng·h/mL
same,clearance,[23],15.7 mL/min/kg
same,Vd,[24],0.86 L/kg
same,Tmax,[25],150 min
same,solubility,[5],510 µg/mL
same,bioavailability,[26],~60%
same,IC50,[2],> 10 µM
same,AUC,[27],212 ng·h/mL
same,clearance,[28],21.7 mL/min/kg
same,Cmax,[29],92 ng/mL
CCCOC[C@@H](NC(=O)c1ccc(Cl)s1)C(=O)Nc1ccc(N2CCOCC2=O)c(C)c1,IC50,[1],> 10 µM
same,MAD,[4],1.9 mg/kg
same,IC50,[3],0.012 µM
same,solubility,[5],92 µg/mL
same,IC50,[2],> 10 µM
Cc1cc(NC(=O)[C@@H](CC(C)C)NC(=O)c2ccc(Cl)s2)ccc1N1CCOCC1=O,IC50,[1],> 10 µM
same,MAD,[4],0.6 mg/kg
same,IC50,[3],0.0072 µM
same,solubility,[5],29 µg/mL
same,IC50,[2],> 10 µM
